Source: ChEMBL document CHEMBL1629694, “Inhibition of dengue virus RNA synthesis by an adenosine nucleoside” (Antimicrob Agents Chemother, 2010)
pEC50: −log10 of the molar value. The source made the active and inactive calls. The calls are words filed in the database; no cut-off is given here.

Legend:
[1] = tested on: dengue virus type 2; test: Antiviral activity against at 0.3 MOI Dengue virus 2 infected in human A549 cells assessed as level of E protein after 48 hrs by ELISA; type: functional, organism-based; conditions: A549, 48 h
Method in brief: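 CFI assay: A549 cells (2 × 10^4/well) seeded and infected the next day with DENV-2 at MOI 0.3 for 1 h, compound added to the inoculum. Medium then replaced with fresh medium containing compound. Cells methanol-fixed on day 2 p.i. E protein detected by ELISA (mAb 4G2, HRP anti-mouse IgG). EC50 from nonlinear regression.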

[2] = Cytotoxicity against human A549 cells assessed as intracellular ATP level by Celltiter-Glo luminescent assay; type: cell-based
[3] = tested on: Blood; test: Drug uptake in rat blood assessed as tri-derivatives of compound level at 25 mg/kg, po by […]; type: ADME, organism-based; design: dose 25 mg/kg, route oral; conditions: in vivo
Method in brief: (§1)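 Male Han-Wistar rats given 14C-labeled compound (label at adenine C-2) as a single intravenous 5 mg/kg or oral 25 mg/kg dose. Plasma and blood pellets sampled over time; pellets first taken up in 2 volumes of pH 2.5 ammonium formate/0.1% formic acid. Extraction in ice-cold acetonitrile (3:1). Metabolites profiled by HPLC with off-line radioactivity detection and identified by MS.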

[4] = tested on: dengue virus type 2; test: Antiviral activity against at 1 MOI of Dengue virus 2 infected in hamster BHK21 cells assessed as decrease in viral NS3 protein expression at 3 uM after 24 hrs post-transfection by […]; type: functional, organism-based; conditions: BHK-21, 1 M
Method in brief: (§2)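 Replicon-electroporated BHK-21 cells treated immediately with 1 or 3 μM compound, with 0.9% DMSO control. Cells lysed at 24 and 35 h p.t. NS3 detected by Western blot with in-house rabbit anti-NS3 (1:5,000). γ-Tubulin (1:1,000) served as reference, with HRP secondary antibodies (1:8,000).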

[5] = tested on: dengue virus type 2; test: Antiviral activity against at 1 MOI of Dengue virus 2 infected in hamster BHK21 cells assessed as decrease in viral NS3 protein expression at 1 uM after 24 hrs post-transfection by […]; type: functional, organism-based; conditions: BHK-21, 1 M; method in brief: as §2
[6] = tested on: dengue virus type 2; test: Antiviral activity against Dengue virus 2 TSVO1 infected in alpha/beta interferon and INFgamma receptor deficient AG129 mouse assessed as decrease in viral load at 300 mg/kg, po 12 hrs postinfection […]; type: functional, organism-based; design: dose 300 mg/kg
[7] = tested on: dengue virus type 2; test: Antiviral activity against at 1 MOI of Dengue virus 2 infected in hamster BHK21 cells assessed as viral titer after 48 hrs postinfection by plaque assay; type: functional, organism-based; conditions: BHK-21, 1 M
[8] = tested on: dengue virus type 2; test: Antiviral activity against Dengue virus 2 infected in human HEK293 cells assessed as level of viral titer after 48 hrs by luciferase reporter gene assay in presence of siRNA targeting deoxycytidine kinase; type: functional, organism-based
[9] = Cytotoxicity against hamster BHK21 cells assessed as intracellular ATP level upto 100 uM by Celltiter-Glo luminescent assay; type: cell-based, Mesocricetus auratus; conditions: bhk-21
Method in brief: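 CC50 estimated from intracellular ATP by CellTiter-Glo luminescence. BHK-21 cells were tested up to 100 μM.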

[10] = tested on: dengue virus type 2; test: Antiviral activity against at 1 MOI of Dengue virus 2 infected in hamster BHK21 cells assessed as decrease in viral NS3 protein expression at 3 uM after 35 hrs post-transfection by […]; type: functional, organism-based; conditions: BHK-21, 1 M; method in brief: as §2
[11] = tested on: dengue virus type 2; test: Antiviral activity against at 1 MOI of Dengue virus 2 infected in hamster BHK21 cells assessed as decrease in viral RNA synthesis at 3 uM after 24 hrs post-transfection by luciferase reporter gene assay; type: functional, organism-based; conditions: BHK-21, 1 M
Method in brief: (§3)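 DENV-2 luciferase replicon RNA (10 μg) electroporated into 8 × 10^6 BHK-21 cells, then seeded at 3.2 × 10^5/well. Cells incubated immediately with 1 or 3 μM compound, with 0.9% DMSO (final) as control. Luciferase measured at 2–4 h (translation of input RNA) and at 24 and 35 h p.t. (RNA synthesis).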

[12] = tested on: Blood; test: Drug uptake in rat blood assessed as di-derivatives of compound level at 25 mg/kg, po by […]; type: ADME, organism-based; design: dose 25 mg/kg, route oral; conditions: in vivo; method in brief: as §1
[13] = tested on: dengue virus type 2; test: Antiviral activity against at 1 MOI of Dengue virus 2 infected in hamster BHK21 cells assessed as decrease in viral RNA synthesis at 1 uM after 2 to 4 hrs post-transfection by luciferase reporter gene assay; type: functional, organism-based; conditions: BHK-21, 1 M; method in brief: as §3
[14] = tested on: dengue virus type 2; test: Antiviral activity against Dengue virus 2 TSVO1 infected in alpha/beta interferon and INFgamma receptor deficient AG129 mouse assessed as […] at 150 mg/kg, po 12 hrs postinfection measured after 3 days of infection […]; type: functional, organism-based; design: dose 150 mg/kg
[15] = tested on: dengue virus type 2; test: Antiviral activity against Dengue virus 2 infected in human HEK293 cells assessed as level of viral titer after 48 hrs by luciferase reporter gene assay in presence of siRNA targeting adenosine kinase; type: functional, organism-based; conditions: HEK293, 48 h
[16] = tested on: Blood; test: Drug uptake in rat blood assessed as mono-derivatives of compound level at 25 mg/kg, po by […]; type: ADME, organism-based; design: dose 25 mg/kg, route oral; conditions: in vivo; method in brief: as §1
[17] = tested on: dengue virus type 2; test: Antiviral activity against at 1 MOI of Dengue virus 2 infected in hamster BHK21 cells assessed as decrease in viral RNA synthesis at 3 uM after 35 hrs post-transfection by luciferase reporter gene assay; type: functional, organism-based; conditions: BHK-21, 1 M; method in brief: as §3
[18] = tested on: dengue virus type 2; test: Antiviral activity against at 0.3 MOI of Dengue virus 2 infected in hamster BHK21 cells assessed as reduction in viral titer at 6 uM after 48 hrs postinfection; type: functional, organism-based; conditions: BHK-21, 0.3 M
Method in brief: (§4)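 BHK-21 cells infected with DENV-2 at MOI 0.3 and treated immediately with graded compound concentrations. Viral titers in culture fluid determined at 48 h p.i.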

[19] = tested on: dengue virus type 2; test: Antiviral activity against at 1 MOI of Dengue virus 2 infected in hamster BHK21 cells assessed as decrease in viral RNA synthesis at 1 uM after 35 hrs post-transfection by luciferase reporter gene assay; type: functional, organism-based; conditions: BHK-21, 1 M; method in brief: as §3
[20] = tested on: dengue virus type 2; test: Antiviral activity against at 1 MOI of Dengue virus 2 infected in hamster BHK21 cells assessed as decrease in viral RNA synthesis at 1 uM after 24 hrs post-transfection by luciferase reporter gene assay; type: functional, organism-based; conditions: BHK-21, 1 M; method in brief: as §3
[21] = tested on: dengue virus type 2; test: Antiviral activity against Dengue virus 2 infected in human A549 cells assessed as level of E protein production up to 20 uM by ELISA in presence of 0.2 uM adenosine kinase inhibitor iodotubercidin; type: functional, organism-based
Method in brief: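 CFI assay in A549 cells with iodotubercidin at 0.2 μM and test compound up to 20 μM. Cells infected with DENV-2 at MOI 0.3 for 1 h with compound in the inoculum, then refed with compound-containing medium. Methanol fixation on day 2 p.i. E protein read by 4G2/HRP ELISA.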

[22] = tested on: dengue virus type 2; test: Antiviral activity against Dengue virus 2 TSVO1 infected in alpha/beta interferon and INFgamma receptor deficient AG129 mouse assessed as decrease in viral load treated 12 hrs postinfection measured after 3 days of infection […]; type: functional, organism-based
[23] = tested on: dengue virus type 2; test: Antiviral activity against at 1 MOI of Dengue virus 2 infected in hamster BHK21 cells assessed as decrease in viral NS3 protein expression at 1 uM after 35 hrs post-transfection by […]; type: functional, organism-based; conditions: BHK-21, 1 M; method in brief: as §2
[24] = tested on: dengue virus type 2; test: Antiviral activity against 3x10^7 PFU Dengue virus 2 D2S10 infected in alpha/beta interferon and INFgamma receptor deficient AG129 mouse assessed as protection against lethal virus challenge at 75 mg/kg, po treated 12 hrs postinfection by HPLC; type: functional, organism-based; design: dose 75 mg/kg
Method in brief: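 AG129 mice infected intravenously with 3 × 10^7 PFU of mouse-adapted DENV-2 strain D2S10. A single 75 mg/kg dose given at 12 h postinfection. Read-out was survival after the lethal challenge.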

[25] = tested on: Plasma; test: Drug uptake in rat plasma at 25 mg/kg, po by […]; type: ADME, organism-based; design: dose 25 mg/kg, route oral; conditions: in vivo; method in brief: as §1
[26] = tested on: dengue virus type 2; test: Selectivity ratio of EC50 for Dengue virus 2 infected in human HEK293 cells in presence of siRNA targeting adenosine kinase to EC50 for Dengue virus 2 infected in human HEK293 cells in absence of siRNA targeting adenosine kinase; type: functional
Method in brief: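 siRNA pools (10 pmol, four siRNAs against adenosine kinase or deoxycytidine kinase) reverse-transfected with RNAiMax into HEK-293 cells carrying a DENV-2 luciferase replicon (2 × 10^4/well). After 24 h at 37°C, graded compound concentrations were added. Renilla luciferase was read 3 days later. EC50s were compared with and without siRNA.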

[27] = tested on: dengue virus type 2; test: Antiviral activity against at 1 MOI of Dengue virus 2 infected in hamster BHK21 cells assessed as decrease in viral RNA synthesis at 3 uM after 2 to 4 hrs post-transfection by luciferase reporter gene assay; type: functional, organism-based; conditions: BHK-21, 1 M; method in brief: as §3
[28] = tested on: dengue virus type 2; test: Antiviral activity against at 0.3 MOI of Dengue virus 2 infected in hamster BHK21 cells assessed as reduction in viral titer after 48 hrs postinfection; type: functional, organism-based; method in brief: as §4

Compound: C#C[C@@]1(O)[C@H](O)[C@@H](CO)O[C@H]1n1cc(F)c2c(N)ncnc21
- pEC50 [1]: 6.38
- CC50 [2]: 44 µM

Compound: C#C[C@@]1(O)[C@H](O)[C@@H](CO)O[C@H]1n1cc(C#N)c2c(N)ncnc21
- pEC50 [1]: 5.51
- CC50 [2]: > 100 µM

Compound: C[C@@]1(O)[C@H](O)[C@@H](CO)O[C@H]1n1cnc2c(N)ncnc21
- pEC50 [1]: 5.95
- CC50 [2]: > 50 µM

Compound: C#C[C@@]1(O)[C@H](O)[C@@H](CO)O[C@H]1n1cnc2c(N)ncnc21
- pEC50 [1]: 5.85
- CC50 [2]: 40 µM

Compound: C#C[C@@]1(O)[C@H](O)[C@@H](CO)O[C@H]1n1ccc2c(N)ncnc21
- Drug uptake [3]: Active
- Activity [4]: Active
- Activity [5]: Active
- pEC50 [1]: 6.15
- Activity [6]: inactive
- Activity [7]: Active
- Activity [8]: Active
- Activity [9]: Non-toxic
- Activity [10]: Active
- Activity [11]: Active
- Drug uptake [12]: Active
- Activity [13]: inactive
- Activity [14]: inactive
- pEC50 [15]: 5.04
- Drug uptake [16]: Active
- Activity [17]: Active
- Activity [18]: Active
- Activity [19]: Active
- Activity [20]: Active
- Activity [21]: inactive
- Activity [22]: Active
- Activity [23]: Active
- Activity [24]: Active
- Drug uptake [25]: Active
- Selectivity ratio [26]: 11
- Activity [27]: inactive
- CC50 [2]: > 100 µM
- Activity ([28]; BHK-21, 0.3 M): Dose-dependent effect
- pEC50 ([28]; BHK-21, 48 h): 6.15

Compound: C#C[C@@]1(O)[C@H](O)[C@@H](CO)O[C@H]1n1ccc(N)nc1=O [2'-ETHYNYL-D-CYTIDINE]
- pEC50 [1]: < 4.00
- CC50 [2]: > 100 µM

Compound: CC[C@@]1(O)[C@H](O)[C@@H](CO)O[C@H]1n1cnc2c(N)ncnc21
- pEC50 [1]: < 4.00
- CC50 [2]: > 100 µM

Compound: C#C[C@@]1(O)[C@H](O)[C@@H](CO)O[C@H]1n1cnc2c(=O)[nH]c(N)nc21
- pEC50 [1]: < 4.00
- CC50 [2]: > 100 µM

Compound: C#C[C@@]1(O)[C@H](O)[C@@H](CO)O[C@H]1n1cc(C(N)=O)c2c(N)ncnc21
- pEC50 [1]: 5.70
- CC50 [2]: 62 µM

Compound: CC#C[C@@]1(O)[C@H](O)[C@@H](CO)O[C@H]1n1cnc2c(N)ncnc21
- pEC50 [1]: < 4.00
- CC50 [2]: > 100 µM

Compound: C=C[C@@]1(O)[C@H](O)[C@@H](CO)O[C@H]1n1cnc2c(N)ncnc21
- pEC50 [1]: < 4.30
- CC50 [2]: > 59 µM
